In ChEMBL document CHEMBL1154117, “Synthesis and evaluation of a novel series of quinoline derivatives with immunosuppressive activity” (Bioorg Med Chem, 2009):

Key:
T-cell [1] = assay: Immunosuppressive activity against concanavalin A-induced BALB/c mouse splenocytes assessed as T-cells activation at 10 uM after 24 hrs by FACS assay; type: functional
Procedure, shortened: (§1)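 Male BALB/c splenocytes (6–8 weeks), 5 × 10⁵, stimulated with ConA 5 μg/mL, with or without compound. After 24 h, cells washed twice in cold PBS and stained with CD25-FITC and CD4-APC for 30 min at 4 °C. Washed again and analysed by flow cytometry as the CD4+CD25+/CD4+ percentage.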

T-cell [2] = assay: Immunosuppressive activity against concanavalin A-induced BALB/c mouse splenocytes assessed as T-cells activation at 30 uM after 24 hrs by FACS assay; type: functional; procedure, shortened: as §1
[3] = Cytotoxicity against BALB/c mouse splenocytes at 30 uM after 48 hrs by MTT assay; type: cell-based, Splenocyte; settings: read-out: INH
Procedure, shortened: (§2)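 BALB/c spleen single-cell suspension, erythrocytes depleted with Tris-buffered NH4Cl (0.155 M NH4Cl, 16.5 mM Tris, pH 7.2). Cells cultured in RPMI-1640 with 10% FBS and compound diluted from DMSO stock (0.1% DMSO in control). Medium-alone cells served as control. MTT (5 mg/mL) added 4 h before end of culture, then SDS/DMF lysis buffer (pH 7.2) for 6 h. Absorbance read at 570 nm and growth inhibition % calculated.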

[4] = Cytotoxicity against BALB/c mouse splenocytes at 10 uM after 48 hrs by MTT assay; type: cell-based, Splenocyte; settings: read-out: INH; procedure, shortened: as §2
[5] = Immunosuppressive activity in BALB/c mouse splenocytes assessed as inhibition of concanavalin A-induced cell proliferation at 30 uM after 48 hrs by MTT assay; type: functional; settings: Splenocyte
Procedure, shortened: (§3)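 Spleen cells (5 × 10⁵) from male BALB/c mice aged 6–8 weeks, erythrocytes lysed, stimulated with ConA 5 μg/mL in RPMI-1640/10% FBS. Compounds diluted from DMSO stock. ConA-stimulated cells used as control. Proliferation read by MTT added 4 h before end of culture, SDS/DMF lysis for 6 h, absorbance at 570 nm.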

[6] = Immunosuppressive activity in BALB/c mouse splenocytes assessed as inhibition of concanavalin A-induced cell proliferation at 100 uM after 48 hrs by MTT assay; type: functional; settings: Splenocyte; procedure, shortened: as §3
[7] = Immunosuppressive activity in BALB/c mouse splenocytes assessed as inhibition of concanavalin A-induced cell proliferation at 10 uM after 48 hrs by MTT assay; type: functional; settings: Splenocyte; procedure, shortened: as §3
T-cell [8] = assay: Immunosuppressive activity against concanavalin A-induced BALB/c mouse splenocytes assessed as T-cells activation at 1 uM after 24 hrs by FACS assay; type: functional; procedure, shortened: as §1
Splenocyte [9] = assay: Immunosuppressive activity against concanavalin A-induced BALB/c mouse splenocytes assessed as inhibition of [3H]thymidine incorporation at 10 uM by liquid scintillation counting; type: functional
Splenocyte [10] = assay: Immunosuppressive activity against concanavalin A-induced BALB/c mouse splenocytes assessed as inhibition of [3H]thymidine incorporation at 30 uM by liquid scintillation counting; type: functional
[11] = Cytotoxicity against BALB/c mouse splenocytes at 100 uM after 48 hrs by MTT assay; type: cell-based, Splenocyte; settings: read-out: INH; procedure, shortened: as §2
T-cell [12] = assay: Immunosuppressive activity against concanavalin A-induced BALB/c mouse splenocytes assessed as T-cells activation at 3 uM after 24 hrs by FACS assay; type: functional; procedure, shortened: as §1
Splenocyte [13] = assay: Immunosuppressive activity against concanavalin A-induced BALB/c mouse splenocytes assessed as inhibition of [3H]thymidine incorporation at 1 uM by liquid scintillation counting; type: functional
[14] = Immunosuppressive activity in BALB/c mouse splenocytes assessed as inhibition of concanavalin A-induced cell proliferation at 1 uM after 48 hrs by MTT assay; type: functional; settings: Splenocyte; procedure, shortened: as §3

Compound	Activity (T-cell [1]) [%]	Activity (T-cell [2]) [%]	cytotoxicity at 48 h, 30 µM [3] [%]	cytotoxicity at 48 h, 10 µM [4] [%]	inhibition at 30 µM [5] [%]	inhibition at 100 µM [6] [%]	inhibition at 10 µM [7] [%]	Activity (T-cell [8]) [%]	inhibition at 10 µM (Splenocyte [9]) [%]	inhibition at 30 µM (Splenocyte [10]) [%]	cytotoxicity at 48 h, 100 µM [11] [%]	Activity (T-cell [12]) [%]	inhibition at 1 µM (Splenocyte [13]) [%]	inhibition at 1 µM [14] [%]
COc1cc(OC)c2c(OC(=O)c3c(Cl)cccc3Cl)ccnc2c1	59.64	19.41	52.7	10.9	94.6	94.3	94	92.96	97.8	99.2	83.4	88.8	34.7	–
C/C=C/C[C@@H](C)[C@@H](O)[C@H]1C(=O)N[C@@H](CC)C(=O)N(C)CC(=O)N(C)[C@@H](CC(C)C)C(=O)N[C@@H](C(C)C)C(=O)N(C)[C@@H](CC(C)C)C(=O)N[C@@H](C)C(=O)N[C@H](C)C(=O)N(C)[C@@H](CC(C)C)C(=O)N(C)[C@@H](CC(C)C)C(=O)N(C)[C@@H](C(C)C)C(=O)N1C [CYCLOSPORINE]	–	–	–	–	–	–	–	35.14	–	–	–	–	–	86.4
COc1cc(OC)c2c(OC(=O)c3ccccc3Br)ccnc2c1	93.63	86.21	22.5	9.8	85.7	93.3	51.2	94.92	42	85.4	29.2	93.23	4.8	–
COc1cc(OC)c2c(OC(=O)c3ccccc3C)ccnc2c1	85.45	75.65	53.9	9.4	91.4	92.2	70.3	93.81	55.4	94.6	64	92.54	2.2	–
COc1cc(OC)c2c(OC(=O)c3ccccc3[N+](=O)[O-])ccnc2c1	92.75	86.19	32	10.7	75.2	90.5	38.6	94.79	21.1	64.6	33.4	94.01	10.2	–
COc1cc(OC)c2c(O[C@@H]3O[C@H](CO)[C@H](O)[C@H](O)[C@H]3O)ccnc2c1	–	–	4.2	6.2	11.2	17.8	4.2	–	–	–	17	–	–	–
CCCCCCCCC(=O)Oc1ccnc2cc(OC)cc(OC)c12	–	–	2	6.4	2	31.9	4.4	–	–	–	11.6	–	–	–
COC(=O)c1ccc(C(=O)Oc2ccnc3cc(OC)cc(OC)c23)cc1	–	–	2.2	6.6	27.8	91.4	15.7	–	–	–	23.6	–	–	–
COc1cc(OC)c2c(OC(=O)c3ccccc3Cl)ccnc2c1	93.1	90.86	6.6	2.9	73.7	89.8	46.1	95.63	37.9	52	39.8	92.8	4.3	–
COc1cc(OC)c2c(OS(=O)(=O)c3ccc(C)cc3)ccnc2c1	68.39	13.7	5.4	6.2	94.7	94.2	82.3	85.74	87.7	98.9	13.2	81.66	12.9	–
COc1cc(OC)c2c(OC(=O)c3ccc(Br)cc3)ccnc2c1	–	–	7.3	8.6	17.5	48.2	9.2	–	–	–	20.7	–	–	–
COc1cc(OC)c2c(OC(=O)c3ccc(Cl)cc3)ccnc2c1	–	–	0.3	3.4	47.4	86.3	30.1	–	–	–	21.9	–	–	–
COc1cc(OC)c2c(OC(=O)c3ccc([N+](=O)[O-])cc3)ccnc2c1	–	–	11.1	6	34.1	64	18.4	–	–	–	9.5	–	–	–
COc1cc(OC)c2c(OC(C)=O)ccnc2c1	–	–	11.2	8.3	9.7	22.7	4.1	–	–	–	11.3	–	–	–
COc1cc(OC)c2c(OC(=O)c3ccccc3I)ccnc2c1	90.04	83.23	26.5	14.3	90.6	93	63	93.1	47.5	87.1	54.7	91.87	8.2	–
COc1cc(OC)c2c(OC(=O)c3ccccc3I)cc(C)nc2c1	–	–	18.2	-3.4	54	91.5	19.9	–	–	–	37.6	–	–	–
CCCCCCCC/C=C\CCCCCCCC(=O)Oc1ccnc2cc(OC)cc(OC)c12	–	–	8.8	4.1	8.5	22.2	4.4	–	–	–	7.2	–	–	–
